In ChEMBL document CHEMBL1821684, “A novel and efficient one-pot synthesis of symmetrical diamide (bis-amidate) prodrugs of acyclic nucleoside phosphonates and evaluation of their biological activities” (Eur J Med Chem, 2011):
Calls of active or inactive are those of the source. No cut-off for these calls is given here.

system: not listed separately; assay: Antiproliferative activity against human HeLaS3 after 72 hrs by XTT assay; type: functional; settings: HeLa S3, 72 h
In short: (§1)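 CCRF-CEM, HL-60 and HeLa S3 cells were grown in RPMI 1640 with 5% calf fetal serum, and Hep G2 cells in Eagle's MEM with 10% calf fetal serum. Cells were exposed to compound, and growth was ended 72 h after drug addition. Viability was then quantified by the XTT spectrophotometric assay.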

Row | SMILES | IC50
1 | CCOC(=O)[C@H](C)NP(=O)(COCCn1cnc2c(NC3CC3)nc(N)nc21)N[C@@H](C)C(=O)OCC [RABACFOSADINE] | 2150 nM
2 | CCOC(=O)[C@H](C)NP(=O)(COCCn1cnc2c(=O)[nH]c(N)nc21)N[C@@H](C)C(=O)OCC | 3940 nM

system: Human immunodeficiency virus 1; assay: Antiviral activity against HIV1 3B infected in human MT-2 cells assessed as reduction in virus-induced cytopathic effect after 5 days by luminescence assay; type: functional, organism-based; settings: Human immunodeficiency virus 1, 3B, MT2, 120 h
In short: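 MT-2 cells were kept below 0.6 × 10^6 cells/mL and infected in bulk with HIV-1 IIIB for 3 h at MOI 0.0055. They were seeded at 3 × 10^3 cells/well with 3-fold serial compound dilutions in triplicate, 0.5% DMSO final. After 5 days at 37 °C, cytopathic effect was read by CellTiter-Glo luminescence. EC50 came from non-linear regression of multiple data sets.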

Row | SMILES | EC50
3 | Nc1nc(NC2CC2)c2ncn(C[C@@H](CF)OCP(=O)(O)O)c2n1 | 13200 nM
4 | C[C@H](Cn1cnc2c(N)nc(F)nc21)OCP(=O)(O)O | > 85300 nM
5 | CCOC(=O)[C@H](C)NP(=O)(CO[C@H](CF)Cn1cnc2c(NC3CC3)nc(N)nc21)N[C@@H](C)C(=O)OCC | 10700 nM

Next, values leading:

Row | EC50 | SMILES
6 | 5510 nM | CCOC(=O)[C@H](C)NP(=O)(CO[C@H](C)Cn1cnc2c(N)nc(F)nc21)N[C@@H](C)C(=O)OCC
7 | 1130 nM | CCOC(=O)[C@H](C)NP(=O)(COCCOc1cc(N)nc(N)n1)N[C@@H](C)C(=O)OCC
8 | 940 nM | C[C@H](Cn1cnc2c(N)nc(N)nc21)OCP(=O)(O)O
9 | 540 nM | CCOC(=O)[C@H](C)NP(=O)(CO[C@H](CF)Cn1cnc2c(N)ncnc21)N[C@@H](C)C(=O)OCC
10 | 290 nM | CCOC(=O)[C@H](C)NP(=O)(CO[C@H](C)Cn1cnc2c(N)nc(N)nc21)N[C@@H](C)C(=O)OCC

organism: Mus musculus; assay: Immunomodulatory activity in C57BL/6 mouse peritoneal cells assessed as inhibition of LPS-induced NO production at 25 uM after 24 hrs by Griess reagent method; type: functional; settings: not given
In short: (§2)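 Peritoneal cells pooled from 4 female C57BL/6 mice (8–10 weeks) were seeded at 2 × 10^6 cells/mL in complete RPMI-1640 with 10% FBS, at 37 °C and 5% CO2. Compound was given alone or with IFN-γ (5000 pg/mL) or IFN-γ plus E. coli LPS (100 pg/mL) for 24 h. Supernatant nitrite was measured with Griess reagent (5 min, A540) against a nitrite calibration curve.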

Row | SMILES | inhibition
11 | CCOC(=O)[C@H](C)NP(=O)(COCCOc1cc(N)nc(N)n1)N[C@@H](C)C(=O)OCC | inactive
12 | CCOC(=O)[C@H](C)NP(=O)(COCCn1cnc2c(NC3CC3)nc(N)nc21)N[C@@H](C)C(=O)OCC [RABACFOSADINE] | inactive
13 | CCOC(=O)[C@H](C)NP(=O)(CO[C@H](CF)Cn1cnc2c(N)ncnc21)N[C@@H](C)C(=O)OCC | inactive
14 | CCOC(=O)[C@H](C)NP(=O)(COCCn1cnc2c(=O)[nH]c(N)nc21)N[C@@H](C)C(=O)OCC | inactive
15 | CCOC(=O)[C@H](C)NP(=O)(CO[C@H](C)Cn1cnc2c(N)nc(F)nc21)N[C@@H](C)C(=O)OCC | inactive
16 | CCOC(=O)[C@H](C)NP(=O)(COCCn1cnc2c(NC3CCCCCCC3)nc(N)nc21)N[C@@H](C)C(=O)OCC | inactive
17 | CCOC(=O)[C@H](C)NP(=O)(CO[C@H](CF)Cn1cnc2c(NC3CC3)nc(N)nc21)N[C@@H](C)C(=O)OCC | inactive
18 | CCOC(=O)[C@H](C)NP(=O)(CO[C@H](C)Cn1cnc2c(N)nc(N)nc21)N[C@@H](C)C(=O)OCC | inactive

organism: Mus musculus; assay: Immunostimulatory activity in C57BL/6 mouse peritoneal cells assessed as stimulation of LPS-induced NO production at 25 uM after 24 hrs by Griess reagent method; type: functional; settings: not given; in short: as §2

Row | SMILES | Activity
19 | CCOC(=O)[C@H](C)NP(=O)(COCCOc1cc(N)nc(N)n1)N[C@@H](C)C(=O)OCC | inactive
20 | CCOC(=O)[C@H](C)NP(=O)(COCCn1cnc2c(NC3CC3)nc(N)nc21)N[C@@H](C)C(=O)OCC [RABACFOSADINE] | inactive
21 | CCOC(=O)[C@H](C)NP(=O)(CO[C@H](CF)Cn1cnc2c(N)ncnc21)N[C@@H](C)C(=O)OCC | inactive
22 | CCOC(=O)[C@H](C)NP(=O)(COCCn1cnc2c(=O)[nH]c(N)nc21)N[C@@H](C)C(=O)OCC | inactive
23 | CCOC(=O)[C@H](C)NP(=O)(CO[C@H](C)Cn1cnc2c(N)nc(F)nc21)N[C@@H](C)C(=O)OCC | inactive
24 | CCOC(=O)[C@H](C)NP(=O)(COCCn1cnc2c(NC3CCCCCCC3)nc(N)nc21)N[C@@H](C)C(=O)OCC | inactive
25 | CCOC(=O)[C@H](C)NP(=O)(CO[C@H](CF)Cn1cnc2c(NC3CC3)nc(N)nc21)N[C@@H](C)C(=O)OCC | inactive
26 | CCOC(=O)[C@H](C)NP(=O)(CO[C@H](C)Cn1cnc2c(N)nc(N)nc21)N[C@@H](C)C(=O)OCC | inactive

system: HL-60; assay: Antiproliferative activity against human HL60 after 72 hrs by XTT assay; type: functional, cell-based; settings: HL-60, 72 h; in short: as §1

Row | IC50 | SMILES
27 | 780 nM | CCOC(=O)[C@H](C)NP(=O)(COCCn1cnc2c(NC3CC3)nc(N)nc21)N[C@@H](C)C(=O)OCC [RABACFOSADINE]
28 | 3020 nM | CCOC(=O)[C@H](C)NP(=O)(COCCn1cnc2c(=O)[nH]c(N)nc21)N[C@@H](C)C(=O)OCC

system: CCRF-CEM; assay: Antiproliferative activity against human CCRF-CEM after 72 hrs by XTT assay; type: functional, cell-based; settings: not given; in short: as §1

Row | IC50 | SMILES
29 | 480 nM | CCOC(=O)[C@H](C)NP(=O)(COCCn1cnc2c(NC3CC3)nc(N)nc21)N[C@@H](C)C(=O)OCC [RABACFOSADINE]
30 | 1220 nM | CCOC(=O)[C@H](C)NP(=O)(COCCn1cnc2c(=O)[nH]c(N)nc21)N[C@@H](C)C(=O)OCC

system: not listed separately; assay: Cytotoxicity against human MT2 cells assessed as inhibition of cell proliferation after 5 days by luminescence assay; type: cell-based; settings: not given
In short: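 Uninfected MT-2 cells at 3 × 10^3 cells/well were run on replicate plates alongside the antiviral assay, with 3-fold serial compound dilutions in triplicate and 0.5% DMSO final. After 5 days at 37 °C, viability was read by CellTiter-Glo luminescence. CC50 came from non-linear regression of multiple data sets.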

Row | SMILES | CC50 at 120 h
31 | CCOC(=O)[C@H](C)NP(=O)(COCCOc1cc(N)nc(N)n1)N[C@@H](C)C(=O)OCC | 73300 nM
32 | Nc1nc(NC2CC2)c2ncn(C[C@@H](CF)OCP(=O)(O)O)c2n1 | > 100000 nM
33 | CCOC(=O)[C@H](C)NP(=O)(CO[C@H](CF)Cn1cnc2c(N)ncnc21)N[C@@H](C)C(=O)OCC | > 100000 nM
34 | C[C@H](Cn1cnc2c(N)nc(F)nc21)OCP(=O)(O)O | > 100000 nM
35 | CCOC(=O)[C@H](C)NP(=O)(CO[C@H](C)Cn1cnc2c(N)nc(F)nc21)N[C@@H](C)C(=O)OCC | > 100000 nM
36 | CCOC(=O)[C@H](C)NP(=O)(CO[C@H](CF)Cn1cnc2c(NC3CC3)nc(N)nc21)N[C@@H](C)C(=O)OCC | > 100000 nM
37 | C[C@H](Cn1cnc2c(N)nc(N)nc21)OCP(=O)(O)O | > 100000 nM
38 | CCOC(=O)[C@H](C)NP(=O)(CO[C@H](C)Cn1cnc2c(N)nc(N)nc21)N[C@@H](C)C(=O)OCC | > 100000 nM

system: not listed separately; assay: Antiproliferative activity against human HepG2 after 72 hrs by XTT assay; type: functional; settings: HepG; in short: as §1

Row | SMILES | IC50
39 | CCOC(=O)[C@H](C)NP(=O)(COCCn1cnc2c(NC3CC3)nc(N)nc21)N[C@@H](C)C(=O)OCC [RABACFOSADINE] | 1740 nM
40 | CCOC(=O)[C@H](C)NP(=O)(COCCn1cnc2c(=O)[nH]c(N)nc21)N[C@@H](C)C(=O)OCC | 2320 nM
